Reference: ChEMBL document CHEMBL1770135, “Acylideneoxoindoles: a new class of reversible inhibitors of human transglutaminase 2” (Bioorg Med Chem Lett, 2011)
Active and inactive are the calls of the source. No cut-off for these calls is given here.

Biological target: T1, Protein-glutamine gamma-glutamyltransferase (Homo sapiens, UniProt P21980)
T1 sequence (P21980 whole entry): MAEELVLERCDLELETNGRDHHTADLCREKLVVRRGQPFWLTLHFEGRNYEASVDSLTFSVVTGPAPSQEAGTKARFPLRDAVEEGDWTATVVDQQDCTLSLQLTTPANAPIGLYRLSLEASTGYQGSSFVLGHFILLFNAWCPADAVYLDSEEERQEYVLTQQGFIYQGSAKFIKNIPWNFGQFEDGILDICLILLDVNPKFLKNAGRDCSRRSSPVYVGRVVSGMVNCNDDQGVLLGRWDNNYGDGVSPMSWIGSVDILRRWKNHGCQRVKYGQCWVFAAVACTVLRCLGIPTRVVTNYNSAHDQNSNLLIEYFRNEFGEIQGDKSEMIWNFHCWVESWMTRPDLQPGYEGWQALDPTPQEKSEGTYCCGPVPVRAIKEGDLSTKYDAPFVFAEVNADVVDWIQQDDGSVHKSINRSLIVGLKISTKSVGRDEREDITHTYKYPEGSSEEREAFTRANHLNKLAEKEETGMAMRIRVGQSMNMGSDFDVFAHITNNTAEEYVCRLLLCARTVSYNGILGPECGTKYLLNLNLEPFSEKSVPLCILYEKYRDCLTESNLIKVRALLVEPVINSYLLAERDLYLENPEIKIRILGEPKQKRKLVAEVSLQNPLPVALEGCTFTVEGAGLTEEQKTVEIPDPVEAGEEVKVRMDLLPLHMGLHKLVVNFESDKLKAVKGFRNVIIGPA
Test: Inhibition of human transglutaminase 2 using Cbz-Gln-Gly as a substrate by GDH-coupled assay
Conditions: not given
Method in brief: (§1)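 Glutamate dehydrogenase-coupled deamidation assay with human TG2 at 0.5 µM and Cbz-Gln-Gly as acyl donor substrate. […] Ki values were derived from kinetic analysis in a mixed inhibition model, with α taken as the Ki'/Ki ratio. Errors were typically under 10%.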

Structure (SMILES)	IC50	Ki
CN1C(=O)/C(=C/C(=O)c2cccnc2)c2c(Cl)cccc21	4000 nM	4000 nM
CC(C)N1C(=O)/C(=C/C(=O)c2cccnc2)c2c(Cl)cccc21	1400 nM	–
O=C1Nc2ccccc2C1=O [ISATIN]	> 250000 nM	–
COC(=O)c1ccc(CN2C(=O)/C(=C/C(=O)c3cccnc3)c3c(Cl)cccc32)cc1	1200 nM	–
O=C1Nc2c(Cl)cccc2/C1=C\C(=O)c1cccnc1	7300 nM	–
CC(=O)/C=C1/C(=O)Nc2cc(F)ccc21	11000 nM	5400 nM
CC(C)CN1C(=O)/C(=C/C(=O)c2cccnc2)c2c(Cl)cccc21	1000 nM	–
Cc1cc(C)c(CN2C(=O)C(=O)c3ccccc32)cc1CN1C(=O)C(=O)c2ccccc21	40000 nM	11000 nM
O=C1Nc2cccc(Cl)c2/C1=C\C(=O)c1cncc(Br)c1	1400 nM	–
O=C1Nc2cc(Br)ccc2/C1=C\C(=O)c1cccnc1	1500 nM	–
O=C1Nc2c(Br)cccc2/C1=C\C(=O)c1cccnc1	2900 nM	–
O=C1Nc2ccc([N+](=O)[O-])cc2/C1=C\C(=O)c1cccnc1	7900 nM	–
O=C1Nc2ccccc2/C1=C\C(=O)c1cccnc1	22000 nM	12000 nM
O=C(/C=C1/C(=O)N(c2ccccc2)c2cccc(Cl)c21)c1cccnc1	800 nM	–
O=C1Nc2cccc(Cl)c2/C1=C\C(=O)c1cccnc1	900 nM	1300 nM
O=C1Nc2ccc(Cc3ccc4c(c3)C(=O)C(=O)N4)cc2C1=O	30000 nM	15000 nM
COc1ccncc1C(=O)/C=C1/C(=O)Nc2cccc(Cl)c21	1400 nM	–
CC(=O)/C=C1/C(=O)Nc2ccccc21	11000 nM	10000 nM
CC(=O)/C=C1/C(=O)Nc2c(Cl)cccc21	4700 nM	–
O=C1Nc2cc(Cl)ccc2/C1=C\C(=O)c1cccnc1	2100 nM	5300 nM
O=C(/C=C1/C(=O)N(CCCc2ccccc2)c2cccc(Cl)c21)c1cccnc1	1300 nM	–
CC(=O)/C=C1/C(=O)Nc2cccc(Cl)c21	1500 nM	700 nM
O=C1Nc2cccc(Cl)c2/C1=C\C(=O)c1cccc(Cl)c1	700 nM	–
Nc1cccc(C(=O)/C=C2/C(=O)Nc3cccc(Cl)c32)c1	1400 nM	–
O=C1Nc2ccc(Br)cc2/C1=C\C(=O)c1cccnc1	4800 nM	3000 nM

Structure (SMILES)	IC50	Ki
COc1ccccc1C(=O)/C=C1/C(=O)Nc2cccc(Cl)c21	900 nM	–
COC(=O)c1cccc(CN2C(=O)/C(=C/C(=O)c3cccnc3)c3c(Cl)cccc32)c1	1100 nM	–
O=C1C(=O)N(CN2C(=O)C(=O)c3ccccc32)c2ccccc21	18000 nM	10000 nM
Nc1ccc(C(=O)/C=C2/C(=O)Nc3cccc(Cl)c32)cc1	1100 nM	–
O=C1Nc2cccc(Cl)c2/C1=C\C(=O)c1ccncc1	1200 nM	–
O=C1Nc2ccc(Cl)cc2/C1=C\C(=O)c1cccnc1	6000 nM	–
O=C1Nc2ccccc2/C1=C1/Nc2ccccc2C1=O [INDIRUBIN]	> 100000 nM	–
O=C1Nc2cccc(Cl)c2/C1=C\C(=O)c1ccccc1	2800 nM	3300 nM
CC(=O)/C=C1/C(=O)Nc2cc(OC(F)(F)F)ccc21	3600 nM	–
O=C1Nc2ccc(Oc3ccc4c(c3)C(=O)C(=O)N4)cc2C1=O	25000 nM	3000 nM
O=C1Nc2cccc(Cl)c2/C1=C\C(=O)c1ccccn1	1100 nM	–
O=C(/C=C1/C(=O)N(CCc2ccccc2)c2cccc(Cl)c21)c1cccnc1	1500 nM	–
COc1ccc(C(=O)/C=C2/C(=O)Nc3cccc(Cl)c32)cc1	1100 nM	–
CN(C)C(=O)CN1C(=O)/C(=C/C(=O)c2cccnc2)c2c(Cl)cccc21	5500 nM	–
CCOC(=O)CN1C(=O)/C(=C/C(=O)c2cccnc2)c2c(Cl)cccc21	1800 nM	–
O=C(/C=C1/C(=O)N(Cc2ccccc2)c2cccc(Cl)c21)c1cccnc1	1500 nM	410 nM
O=C1Nc2cccc(Br)c2/C1=C\C(=O)c1cccnc1	900 nM	400 nM
Cc1ccc2c(c1)/C(=C\C(=O)c1cccnc1)C(=O)N2	6300 nM	–
O=C1Nc2ccccc2/C1=C1\C(=O)Nc2ccccc21 [ISOINDIGO]	8000 nM	41000 nM
CC(=O)/C=C1/C(=O)Nc2ccc(Cl)cc21	4300 nM	900 nM
O=C(/C=C1/C(=O)N(CC2CCCCC2)c2cccc(Cl)c21)c1cccnc1	2100 nM	–
Cc1cc(CN2C(=O)C(=O)c3ccccc32)c(C)cc1CN1C(=O)C(=O)c2ccccc21	> 250000 nM	–
O=C1Nc2cccc(Cl)c2/C1=C\C(=O)c1ccc(Cl)cc1	800 nM	–
COc1cccc(C(=O)/C=C2/C(=O)Nc3cccc(Cl)c32)c1	1000 nM	–

Biological target: T2, Protein-glutamine gamma-glutamyltransferase (Homo sapiens) (UniProt P21980)
T2 sequence (whole entry): T1 sequence (P21980 whole entry)
Test: Partial inhibition of human transglutaminase 2 using Cbz-Gln-Gly as a substrate by GDH-coupled assay
Conditions: concentration not given here
Method in brief: as §1

Structure (SMILES)	inhibition
O=C1Nc2cc(Br)ccc2/C1=C\C(=O)c1cccnc1	35%
O=C1Nc2cc(Cl)ccc2/C1=C\C(=O)c1cccnc1	70%

Biological target: T1, Protein-glutamine gamma-glutamyltransferase
Test: Inhibition of human transglutaminase 2 using ZGBC as a substrate after 30 to 60 mins by fluorometric assay
Conditions: not given
Method in brief: (§2)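 Direct fluorometric assay following TG2-catalysed release of 7-hydroxycoumarin from an ester substrate, with human TG2 at 15 nM. […] Ki and α were derived from a mixed inhibition model, with α as the Ki'/Ki ratio.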

Structure (SMILES)	IC50	Ki
CN1C(=O)/C(=C/C(=O)c2cccnc2)c2c(Cl)cccc21	11000 nM	–
CC(C)N1C(=O)/C(=C/C(=O)c2cccnc2)c2c(Cl)cccc21	1500 nM	–
COC(=O)c1ccc(CN2C(=O)/C(=C/C(=O)c3cccnc3)c3c(Cl)cccc32)cc1	660 nM	–
O=C1Nc2c(Cl)cccc2/C1=C\C(=O)c1cccnc1	1600 nM	–
CC(=O)/C=C1/C(=O)Nc2cc(F)ccc21	20000 nM	–
CC(C)CN1C(=O)/C(=C/C(=O)c2cccnc2)c2c(Cl)cccc21	4100 nM	–
O=C1Nc2cccc(Cl)c2/C1=C\C(=O)c1cncc(Br)c1	970 nM	–
O=C1Nc2cc(Br)ccc2/C1=C\C(=O)c1cccnc1	360 nM	–
O=C1Nc2c(Br)cccc2/C1=C\C(=O)c1cccnc1	3200 nM	–
O=C1Nc2ccc([N+](=O)[O-])cc2/C1=C\C(=O)c1cccnc1	1700 nM	–
O=C1Nc2ccccc2/C1=C\C(=O)c1cccnc1	8500 nM	–
O=C(/C=C1/C(=O)N(c2ccccc2)c2cccc(Cl)c21)c1cccnc1	570 nM	–
O=C1Nc2cccc(Cl)c2/C1=C\C(=O)c1cccnc1	1700 nM	–
COc1ccncc1C(=O)/C=C1/C(=O)Nc2cccc(Cl)c21	950 nM	–
CC(=O)/C=C1/C(=O)Nc2ccccc21	19000 nM	–
CC(=O)/C=C1/C(=O)Nc2c(Cl)cccc21	3900 nM	–
O=C1Nc2cc(Cl)ccc2/C1=C\C(=O)c1cccnc1	20000 nM	–
O=C(/C=C1/C(=O)N(CCCc2ccccc2)c2cccc(Cl)c21)c1cccnc1	1000 nM	–
O=C1Nc2cccc(Cl)c2/C1=C\C(=O)c1cccc(Cl)c1	2800 nM	–
Nc1cccc(C(=O)/C=C2/C(=O)Nc3cccc(Cl)c32)c1	1800 nM	–

Structure (SMILES)	IC50	Ki
O=C1Nc2ccc(Br)cc2/C1=C\C(=O)c1cccnc1	560 nM	680 nM
COc1ccccc1C(=O)/C=C1/C(=O)Nc2cccc(Cl)c21	740 nM	–
COC(=O)c1cccc(CN2C(=O)/C(=C/C(=O)c3cccnc3)c3c(Cl)cccc32)c1	5600 nM	–
Nc1ccc(C(=O)/C=C2/C(=O)Nc3cccc(Cl)c32)cc1	3000 nM	–
O=C1Nc2cccc(Cl)c2/C1=C\C(=O)c1ccncc1	1000 nM	–
O=C1Nc2ccc(Cl)cc2/C1=C\C(=O)c1cccnc1	1200 nM	–
O=C1Nc2cccc(Cl)c2/C1=C\C(=O)c1ccccc1	20000 nM	–
CC(=O)/C=C1/C(=O)Nc2cc(OC(F)(F)F)ccc21	2600 nM	–
O=C1Nc2cccc(Cl)c2/C1=C\C(=O)c1ccccn1	890 nM	–
O=C(/C=C1/C(=O)N(CCc2ccccc2)c2cccc(Cl)c21)c1cccnc1	2900 nM	–
COc1ccc(C(=O)/C=C2/C(=O)Nc3cccc(Cl)c32)cc1	1300 nM	–
CN(C)C(=O)CN1C(=O)/C(=C/C(=O)c2cccnc2)c2c(Cl)cccc21	9200 nM	–
CCOC(=O)CN1C(=O)/C(=C/C(=O)c2cccnc2)c2c(Cl)cccc21	2500 nM	–
O=C(/C=C1/C(=O)N(Cc2ccccc2)c2cccc(Cl)c21)c1cccnc1	360 nM	1000 nM
O=C1Nc2cccc(Br)c2/C1=C\C(=O)c1cccnc1	1000 nM	250 nM
Cc1ccc2c(c1)/C(=C\C(=O)c1cccnc1)C(=O)N2	4500 nM	–
CC(=O)/C=C1/C(=O)Nc2ccc(Cl)cc21	3700 nM	–
O=C(/C=C1/C(=O)N(CC2CCCCC2)c2cccc(Cl)c21)c1cccnc1	6700 nM	–
O=C1Nc2cccc(Cl)c2/C1=C\C(=O)c1ccc(Cl)cc1	90 nM	–
COc1cccc(C(=O)/C=C2/C(=O)Nc3cccc(Cl)c32)c1	1100 nM	–

Biological target: T2, Protein-glutamine gamma-glutamyltransferase (Homo sapiens)
Test: Partial inhibition of human transglutaminase 2 using ZGBC as a substrate after 30 to 60 mins by fluorometric assay
Parameters: concentration or dose not given beside the values
Conditions: not given
Method in brief: as §2

Structure (SMILES)	inhibition
O=C1Nc2c(Cl)cccc2/C1=C\C(=O)c1cccnc1	70%
O=C1Nc2cc(Br)ccc2/C1=C\C(=O)c1cccnc1	65%
COc1ccncc1C(=O)/C=C1/C(=O)Nc2cccc(Cl)c21	50%
Nc1ccc(C(=O)/C=C2/C(=O)Nc3cccc(Cl)c32)cc1	65%
O=C1Nc2cccc(Cl)c2/C1=C\C(=O)c1ccc(Cl)cc1	60%

Biological target: T2, Protein-glutamine gamma-glutamyltransferase (Homo sapiens)
Conditions: 2 to 8 uM

Structure (SMILES)	inhibition
O=C1Nc2cc(Cl)ccc2/C1=C\C(=O)c1cccnc1	Active
